Hsp70 activator = Hsp70 transcriptional activation, primary screen | HeLa Hsp70 promoter luciferase reporter, luminescence; scaled: vehicle 0, proteasome-inhibitor control 100% | activation, % at 10 µM | AID 1203 | 200,000 tested, 0.04% active;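 active = activation above the mean across all tested compounds plus 3 SD, cutoff set per campaign, cut at about 5.5% in these data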;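 also: 100% = MG132 at 30 µM as the positive control and 0% = DMSO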
b-catenin transl = alters nuclear translocation of beta-catenin in HeLa cells | immunofluorescence imaging | nuclear translocation activity, % at 5 µM | 190,000 tested, 0.3% active | AID 1665;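 active = nuclear translocation activity above 50% at 5 µM, with a well cell count of 50 or more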;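 also: per-cell ratio of nuclear to cytoplasmic median beta-catenin stain intensity; plate controls were DMSO negative control for no effect and GSK-3 inhibitor IX positive control for full effect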
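Test system: human HeLa cells, native beta-catenin. Compound dosing: 5 µM primary single dose, 0.1% DMSO, 0.02–20 µM confirmation series. Incubation: compound exposure 24 h at 37°C. Detection: beta-catenin immunostaining with DAPI counterstain, 20x imaging, 6 fields/well. Read-out basis: Nuclear/cytoplasmic beta-catenin signal ratio, % activation.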
TLR4 MyD88 comp = TLR4-MyD88 interaction inhibition in cells; HeLa CL3-4 TLR4/MyD88 BLA complementation, FRET ratio; 200,000 tested, 0.18% active; inhibition, % at 8.4 µM; in the data active = inhibition above about 25%;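 also: 0% = vehicle and 100% = reference inhibitor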
MT stabilizer = microtubule stabilizers in HeLa cells. % tubulin-high responders, % at 10 µM. 200,000 tested, 0.83% active. HeLa tubulin immunostaining HCS, 24 h; share of cells brighter than vehicle mean+2SD;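 active = plate Z-score above 3 for both tubulin-high and condensed-nucleus cell shares, with cell loss under 80%, at 10 µM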;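 also: anti alpha tubulin signal scored within the nucleus-defined area of each cell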
NOD2 RIPK2 PPI = blocks binding of human NOD2 to RIPK2. O43353. CHO BLA complementation NOD2-RIPK2, CCF4 ratio. inhibition, % at 4.98 µM. 360,000 tested, 0.38% active. AID 624267; in the data active = inhibition above about 21%;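 also: 0% = vehicle only and 100% = reference blocker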
TLR9-MyD88 inh = TLR9-MyD88 interaction inhibition; AID 504734; CHO BLA complementation TLR9-MyD88, CCF4 FRET ratio; 340,000 tested, 0.21% active; inhibition, % at 4.98 µM; Q9NR96+Q99836;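 active = inhibition above the mean over all tested compounds plus 3 SD, cut at about 21% in these data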;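 also: 0% = DMSO only wells and 100% = clavulanate BLA inhibitor control wells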
NOD2 RIPK2 conf = confirmation of human NOD2-RIPK2 interaction inhibitors. shares compounds with NOD2 RIPK2 PPI. CHO cells, NOD2-RIPK2 BLA complementation, CCF4 FRET. inhibition, % at 4.98 µM. 1,200 tested, 70% active. AID 624370;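 active = mean inhibition across replicates above a set limit taken from the earlier primary screen, cut at about 21% in these data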;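 also: 0% = DMSO-only wells and the high end = clavulanate BLA-blocked wells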
BLA counter = NOD2-RIPK2 counterscreen BLA reporter activity. shares compounds with NOD2 RIPK2 PPI. CHO BLA reporter, CCF4 FRET ratio. inhibition, % at 4.98 µM. 1,200 tested, 57% active. AID 624371;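 active = mean inhibition above the low-control mean inhibition plus three low-control SD, cut at about 11% in these data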;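 also: 0% = DMSO only wells and 100% = clavulanate high control wells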
* hit, by the source's call; . = no result given; ! = not confirmed by another sample. Hits are enriched below; roughly 1% of the tested compounds scored in any of these assays.

SMILES | Hsp70 activator | b-catenin transl | TLR4 MyD88 comp | MT stabilizer | NOD2 RIPK2 PPI | TLR9-MyD88 inh | NOD2 RIPK2 conf | BLA counter
CN(C)c1ccc(/C=C/c2cccc[n+]2[O-])cc1 | . | -0.9 | . | . | 26.4* | . | -24.3 | 8.1
Cc1cc(C)nc(-n2nc(C)cc2NC(=O)c2cccc(S(=O)(=O)N(C)C)c2)n1 | . | -6.9 | . | . | . | . | . | .
CC1OC2CC(=O)OC2C2=C1C(=O)c1c(O)cccc1C2=O (stereo unspecified) | . | . | . | . | 70.2* | . | 77.2* | -14.2
N#Cc1c2ccc(O)cc2n2ccccc12 | -0.4 | -5.0 | 3.9 | 5.6 | 22.4* | 13.4 | 21.0* | 26.0*
COCCCNc1c2c3c(cccc3[nH]c1=O)C(=O)c1ccccc1-2 | -0.1 | . | 16.5 | 14.7* | 32.3* | 15.3 | 37.4* | 41.1*
OCC1=C[C@@H](O)[C@@H]2C=CO[C@@H](O[C@@H]3O[C@H](CO)[C@@H](O)[C@H](O)[C@H]3O)[C@H]12 | . | . | . | . | -9.0 | 3.0 | . | .
O=C(Nc1ccc(Cl)cc1)Nc1ccc2c(c1)N1CCN=C1S2 | 0.1 | 1.4 | 2.5 | 2.9 | 21.6* | 8.7 | 36.1* | 19.2*
CCOC(=O)c1[nH]c2ccc(OC)cc2c1NC(=S)N1CCN(C(=O)OCC)CC1 | -0.3 | -0.4 | 3.2 | 3.3 | 0.0 | 5.2 | . | .
Fc1ccc(/C=C2\CCCC3=C2Nc2ncnn2C3c2ccc(F)cc2)cc1 (stereo unspecified) | -0.2 | -1.4 | -9.8 | 2.9 | 25.8* | 4.9 | 10.6 | 13.9*
CN(CC(=O)Nc1ccccc1Cl)C(=O)COC(=O)c1nc(Cl)c(Cl)c(Cl)c1Cl | . | . | . | . | 23.9* | 15.3 | 28.1* | 9.3
CC(/C=C/c1ccc(N(C)C)cc1)=N/N=C1/NC(=O)CC(C(=O)Nc2ccc(Cl)cc2)S1 (stereo unspecified) | -0.2 | 4.8 | 6.8 | 1.3 | 24.0* | 14.4 | 18.6 | 32.0*
O=C(O)c1sccc1S(=O)(=O)c1ccccc1 | -0.3 | -0.6 | -1.2 | 0.7 | 1.9 | -28.2 | . | .
CCCCNc1c(-c2ccc(OC)c(SC3CCCCC3)c2)nc2ccc(C)cn12 | . | . | . | . | 52.5*! | -7.1 | 20.3 | 10.1
O=C(N/N=C/c1ccccc1)C(=O)N/N=C/c1ccccc1 | . | . | . | . | -9.8 | -10.1 | . | .
O=C1Nc2cc(C(=O)NCCN3CCCCCC3)ccc2S/C1=C/c1ccccc1F | . | . | . | . | 21.8* | 5.5 | 48.9* | 51.2*
COC(=O)c1cccc(-n2sc3ccccc3c2=O)c1 | . | . | . | . | 40.4* | 12.5 | 36.4* | 13.3*
Cc1cc2nc(-c3nnnn3Cc3ccccc3)c(=O)[nH]c2cc1C | . | . | . | . | 23.3* | . | 12.6 | 14.7*
COc1ccccc1CC(=O)NC1CCCc2ccccc21 (stereo unspecified) | -0.2 | -1.7 | -0.2 | 1.6 | -9.6 | 8.3 | . | .
CCN(CC)CCN(C(=O)Cn1nnc(-c2ccc(C)o2)n1)C(C(=O)NC1CCCC1)c1ccc(F)cc1 (stereo unspecified) | . | . | . | . | -7.5 | 1.3 | . | .
CN(C1CCCCC1)S(=O)(=O)c1ccc2c(c1)c(=O)c(C(=O)O)cn2C | . | . | . | . | 5.8 | -16.9 | . | .
CCc1c(C)nc2ncnn2c1NCCc1ccc(OC)c(OC)c1 | -0.4 | -1.6 | 11.9 | 3.3 | -8.5 | -12.2 | . | .
COc1cc(C)c(C2NC(=O)c3ccccc3N2)cc1C (stereo unspecified) | . | . | . | . | -2.3 | -2.9 | . | .
Nc1c(S(=O)(=O)c2ccccc2)csc1C(=O)O | -0.2 | -1.5 | 1.8 | 1.9 | 43.7* | -12.2 | -8.0 | -4.0
COC(=O)[C@H](CC(C)C)NC(=O)CC[C@H]1O[C@@H](n2ccc(=O)[nH]c2=O)[C@H](O)[C@@H]1O | . | . | . | . | 7.8 | . | . | .
CN(C)C(=O)CN1C(=O)NC2(CCc3ccccc32)C1=O (stereo unspecified) | . | . | . | . | -3.2 | 11.6 | . | .
O=C(Nc1cccc(O)c1)c1cc2nc(-c3ccccc3)cc(-c3ccccc3)n2n1 | -0.2 | -1.2 | -8.7 | 4.0 | 21.6* | 7.1 | 8.2 | 10.9*
CCC1CCCCN1C(=O)CSc1nc2ncccc2[nH]1 (stereo unspecified) | . | . | . | . | -19.4 | -6.9 | . | .
Cc1ccc(CNC(=O)Nc2ccc3c(c2)N(C)C(=O)CS3)cc1 | 0.5 | -1.0 | 3.9 | 1.7 | 27.2* | 0.1 | -2.6 | -4.2
CCOC(=O)c1[nH]c2c(c1C)C(=O)CC(c1ccc(OC)c(OC)c1)C2 (stereo unspecified) | -0.2 | -1.1 | -13.1 | 3.6 | 5.0 | -11.3 | . | .
